Source: PubChem (several laboratories)
Most compounds without a hit are left out; they make up all but 1.7% or so of the library.
Runt-SMMHC FRET = inhibitors of human RUNX1 Runt domain binding to CBFb-SMMHC; Q01196+Q13951; Cerulean-Runt/Venus-CBFb-SMMHC FRET ratio 530/480, 1 h; inhibition, % at 20 µM; 220,000 tested, 0.74% active;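 active = mean inhibition across duplicate retests at 20 µM reaching about 50%, limit read from the data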;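 also: 0% = DMSO wells and 100% = wells with excess untagged CBFb-SMMHC; inhibitors lower the FRET ratio by blocking Runt binding to CBFb-SMMHC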
Runt-CBFb FRET = Runt domain-CBFb interaction inhibition. Q01196+Q13951. 220,000 tested, 0.46% active. Cerulean-Runt/Venus-CBFb FRET ratio 530/480, 1 h. AID 1496. inhibition, % at 20 µM;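 active = inhibition over about 50% at 20 µM in the single-dose screen, limit read from the data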;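 also: 0% = DMSO wells and 100% = excess unlabeled CBFb competitor control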
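test system = Cerulean-Runt domain fusion protein, energy donor | probe or stimulus = Venus-CBFb binding partner, 100 nM | incubation = two 1 h room-temperature incubations shielded from light | detection = fluorescence energy transfer, 422 nm excitation, 530/480 nm emission | measure = loss of energy transfer signal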
RanGTP-Impb inh = disruptors of Ran-importin-beta complex formation – biochemical, FRET, CFP-Ran, YFP-importin-beta, homogeneous, primary screen; inhibition, % (no concentration beside the values); cell-free CFP-Ran/YFP-importin-beta FRET ratio; 300,000 tested, 1.1% active; AID 2216;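 active = more than half of the replicate wells show a fall in the fluorescence ratio signal beyond about 16%, limit read from the data, passing the limit was not always enough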;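 also: 0% = DMSO wells and 100% = Ran loaded with GDP instead of GTP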
Rce1 inh = blocks yeast Ras-converting enzyme. Q03530. 290,000 tested, 0.27% active. calls only. yeast membranes, quenched prenylated peptide cleavage fluorescence;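 active = fall in fluorescence gain of 50% or more versus controls, with final raw signal at or below 3038400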;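 also: plate controls were neutral control wells for no effect and wells lacking membranes for full effect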
Target sequence (Q03530 whole entry, looked up): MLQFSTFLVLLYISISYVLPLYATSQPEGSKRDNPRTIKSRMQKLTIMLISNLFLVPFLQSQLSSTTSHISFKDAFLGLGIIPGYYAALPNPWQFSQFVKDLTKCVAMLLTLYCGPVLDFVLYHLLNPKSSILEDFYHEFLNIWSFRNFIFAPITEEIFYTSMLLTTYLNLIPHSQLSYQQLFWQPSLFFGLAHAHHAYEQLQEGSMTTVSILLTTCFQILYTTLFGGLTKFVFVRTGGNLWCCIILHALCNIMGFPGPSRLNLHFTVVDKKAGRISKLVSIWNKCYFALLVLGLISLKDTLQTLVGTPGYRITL
Vif inh = HIV Vif inhibition; 340,000 tested, 0.35% active; HEK293T cells, Vif self-association by quenched fluorescence, imaging, 24 h; inhibition, % at 7.49 µM; in the data active = inhibition above about 50%, passing the limit was not always enough
YIC counter = counter-screen YIC FRET for RanGTP-importin-beta inhibitors. shares compounds with RanGTP-Impb inh. Purified YIC probe, intramolecular FRET ratio YFP/CFP. IC50, µM. 1,000 tested, 40% active;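 active = fitted half-maximal inhibitory concentration no more than tenfold above the top dose tested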
* = called active by the depositor; i = inactive; u = inconclusive; x = not tested or not shown.

SMILES	Runt-SMMHC FRET	Runt-CBFb FRET	RanGTP-Impb inh	Rce1 inh	Vif inh	YIC counter
CC1(C)CC(=O)C=C(NNC(=O)C2CCCCC2)C1	-1	-4	19*	i	-4	>50
O=C(CCCCCn1c(=S)[nH]c2ccc(N3CCOCC3)cc2c1=O)NCc1ccc(Cl)cc1	-8	4	0	i	-4	x
CCOc1ccccc1NC(=O)NNS(=O)(=O)c1cc(OC)ccc1OC	x	x	3	i	1	x
CCOC(=O)/C(C#N)=C1/C=CN(C)C(C)=N1	-6	-1	0	i	-6	x
CC(=O)c1c(N2CCN(C)CC2)nc(=S)n(-c2cc(C)ccc2C)c1C	74*	42	34*	i	-4	>50
CC1=C(C(=O)OCC2CCCO2)C(c2ccccc2OC(C)C)C2=C(CC(c3ccco3)CC2=O)N1 (stereo unspecified)	103*	43	28*	x	-9	6.9*
Cc1ccc(-n2c(=O)c(C#N)cc3c(=O)n4ccccc4nc32)cc1	60*	19	44*	i	-5	0.72*
OCCN1CCN(c2nc(-c3ccccc3)c3cc(Cl)ccc3n2)CC1	52*	x	18*	i	-6	24*
CCOC(=O)c1ccc(NC(=O)CSc2nc(C)nc3c2c(=O)n(C)c(=O)n3C)cc1	0	-18	19*	i	4	>50
COCCCNC(=O)/C(C#N)=C/c1c(N2CCN(c3ccccc3)CC2)nc2ccccn2c1=O	x	x	26*	i	-10	29*
Cc1c(C)c2cc(Cl)c(O)c(CN(C)C)c2oc1=O	81*	92*	33*	u	5	29*
COc1cccc(C(O)C2OC(=O)c3ccccc32)c1OC (stereo unspecified)	x	x	8	i	-1	x
N#Cc1c2ncn(CC(=O)c3ccc(Br)cc3)c(=O)c2c2n1CCC2	-1	-5	16*	i	5	>50
Cc1cccc2cc(C3CC(c4cccs4)=NN3C(=O)CCC(=O)O)c(Cl)nc12 (stereo unspecified)	2	0	-2	i	-7	x
O=C(Nc1ccccc1C(=O)O)c1cccc(N2C(=O)c3ccccc3C2=O)c1	x	x	-2	x	8	x
C=CCn1cccc(C(=O)Nc2ccc(N(C)C)cc2)c1=O	x	x	4	i	-10	x
Cc1ccc(CC(=O)N2CCN(c3ccccc3F)CC2)cc1	-1	-2	-4	i	0	x
COc1ccccc1NC(=O)CN1CCN(CC(=O)Nc2ccc(C)c(F)c2)CC1	x	x	27*	i	-1	>50
c1ccc(CSc2nnc(-c3ccccc3)c(-c3ccccc3)n2)cc1	x	x	-2	i	1	x
CCN(CC)S(=O)(=O)c1ccc(/C=C/C(=O)Nc2ccc(F)cc2F)cc1	0	0	21*	i	2	>50
O=C(CN1CCN(C/C=C/c2ccccc2)CC1)NC(=O)NC1CCCCC1	0	-3	29*	i	-1	>50
COc1cccc(C(=O)/C=C/Nc2cc(C)ccc2O)c1	-32	-6	30*	i	-9	>50
OCCNc1c2ccccc2nc2c(F)c(F)c(F)c(F)c12	x	47	20*	i	2	6.5*
NC(=O)c1ccccc1NC(=O)/C=C/c1ccc(Cl)cc1	1	1	23*	i	-6	>50
CCCCOc1ccc(NC(=O)Nc2nnc(C)s2)cc1	-2	-1	1	i	-7	x
SMILES	Runt-SMMHC FRET	Runt-CBFb FRET	RanGTP-Impb inh	Rce1 inh	Vif inh	YIC counter
Cc1cccnc1NC(=O)c1ccc(Cl)c(S(=O)(=O)N2CCCCCC2)c1	x	x	1	i	-5	x
Cc1ccccc1Cn1nnc(-c2cccc(C(=O)O)c2)n1	-2	0	16*	i	5	>50
C=CCn1c(SCC(=O)Nc2sccc2C(N)=O)nc2ccccc2c1=O	0	-1	19*	i	-27	>50
COC(=O)C1=CN(Cc2ccccc2)C=C(C(=O)OC)C1c1ccc(O)c(OC)c1	x	x	28*	i	u	>50
O=C(Cc1cc(=O)oc2cc(O)ccc12)NCC1CCC(C(=O)O)CC1 (stereo unspecified)	62*	108*	32*	i	34	9.8*
Cc1oc(C(=O)O)cc1COc1ccc2c(C)cc(=O)oc2c1	0	2	1	i	-4	x
Cn1c(=O)c2c(ncn2CCOc2ccc(Br)cc2)n(C)c1=O	x	x	0	i	-6	x
CCn1nc(C)c(Br)c1-c1nc(-c2cccc(C)c2)no1	1	-3	-1	i	3	x
COc1ccc(-n2ncc(Cl)c(Cl)c2=O)cc1	3	-1	-5	i	3	x
COCCNC(=O)c1cnn2c(C(F)F)cc(-c3ccc(C)cc3)nc12	92	46	18*	i	-6	42*
CCOCCCNC(=S)NCCCNc1nc2cc3c(cc2cc1C#N)OCO3	129*	20	56*	i	4	13*
CC1=Nc2ccccc2/C1=C\c1nc(-c2ccc(F)cc2)oc1O	-3	-18	22*	i	-2	>26
CCn1c(=O)cc(N2CCCCC2)[nH]c1=O	0	1	23*	i	4	>50
O=C(O)C1CCCN(S(=O)(=O)c2ccc(-c3ccc(=O)[nH]n3)s2)C1 (stereo unspecified)	x	x	5	i	14	x
CCC(=O)Nc1sc2c(c1C(N)=O)CCN(C(C)=O)C2	-3	x	1	i	x	x
Cc1ccc(Nc2cc(C)nn2-c2nc(C)cc(C)n2)cc1	-2	-1	24*	i	4	>50
O=C1c2cccc(-c3ccc(C(F)(F)F)cc3)c2C2CC=CCN12 (stereo unspecified)	x	x	x	x	5	x
COC(=O)COc1ccc2c(c1)O/C(=C\c1ccco1)C2=O	x	x	18*	i	3	29*
Cc1ccc(/C=C2\SC(N3CCCC3)=NC2=O)cc1	-3	0	0	i	x	x
Cc1ccc2nc(N(CCCN(C)C)C(=O)CS(=O)(=O)c3ccccc3)sc2c1	x	x	u	i	-1	x
Cc1ccc(C(=O)/C=C\NCc2ccccc2)cc1	-6	0	-1	i	-4	x
CCCOC(=O)CSC1=C(C#N)C(c2ccccc2OCC)C(C#N)C(=O)N1 (stereo unspecified)	4	2	21*	i	9	>50
CC/C(=N\NC(=O)c1cc(C2CC2)[nH]n1)c1ccccc1	x	x	38*	i	-3	>50
O=C(N/N=C/C=C\c1ccco1)c1cccs1	55	8	-3	i	10	x
CN1C(=O)N(CC(=O)N2CCN(c3ncccn3)CC2)C(=O)C12CCCCC2	x	x	x	x	-3	x
